# Measured values as given in ChEMBL document CHEMBL4513216, “Probing the Open Global Health Chemical Diversity Library for Multistage-Active Starting Points for Next-Generation Antimalarials” (ACS Infect Dis, 2020).
# Assay: Toxicity liver stage against HepG2, at 10uM
# Type: cell-based
# Design: test concentration 10 uM, cell line HepG2-A16-CD81EGFP
# Details: human, HepG2-A16-CD81EGFP cells; read-out: INHIBITION
# Method in brief: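 Uninfected HepG2-A16-CD81EGFP cells, 3 × 10^3 per well, 1536-well, plated on prespotted compound at 10 μM final, parasite-free screening media added to match infected plates; puromycin 10 μM positive, DMSO 0.5% negative; run in parallel with 48 h PbLuc assay at 37 °C, 5% CO2; viability by CellTiter-Glo luminescence, normalized to controls.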
row,Structure (SMILES),cytotoxicity at 10 µM [%]
1,COc1ccc2[nH]cc(C(=O)CNc3nc(C)cs3)c2c1,6.04
2,Cn1cc(S(=O)(=O)N(CC(F)(F)F)C2CC2)cc1C(N)=O,-5.02
3,O=C(c1ccc(N2CCCCCC2)nn1)N1CCc2ccccc21,-8.04
4,CC(=O)N1N=C(c2ccccc2)OC1C(=O)NCCc1ccc(O)cc1 (stereo unspecified),-4
5,CSCC[C@@H](CO)NC(=O)c1sc(-c2ccc(Cl)cc2)nc1C,6.45
6,CC(C)CCNc1nc(C(=O)NC2CC2)cs1,0.461
7,Cn1cccc1C(O)CNS(=O)(=O)c1ccccc1Br (stereo unspecified),-11.1
8,CC(=O)N1CC2(CCN(S(=O)(=O)N(C)C)CC2)C2(CCNC2=O)C1 (stereo unspecified),-6.9
9,CN(C)C(=O)CCC(=O)N1CCC2(CC1)COC2,2.05
10,CN1CC2(CCN(Cc3cccnc3)CC2)c2cc(F)ccc21,14
11,CO[C@H]1CN(C(=O)c2ccc[nH]2)[C@@H]2COC[C@H]12,-6.04
12,CC(C)Nc1nc(N2CCCC2)nc2c1CN(S(C)(=O)=O)CC2,2.69
13,N#Cc1cccc(CN2CCn3cc(CNC(=O)C4CCC4)nc3C2)c1,14
14,c1ccc2c(c1)COC1(CCCCC1)N2,-11.1
15,O=C(NCCn1ccc(-c2ccccn2)n1)C1CC1,7.49
16,COCC(=O)N1Cc2cn(C)nc2C(COc2cccnc2)C1 (stereo unspecified),-11
17,Cc1nc(N2CCCC2)ncc1-c1cc(O)nc(NCC2CCCO2)n1 (stereo unspecified),0.723
18,CS(=O)(=O)N1CCC(Cc2cnc(Br)cn2)C1 (stereo unspecified),14.5
19,CC(C)CC(=O)N1C[C@H]2CCCN(S(=O)(=O)c3ccc(Cl)s3)[C@H]2C1,-1.63
20,COCCN1CCCC(Cc2cnc(-c3c(C)nn(C)c3C)cn2)C1 (stereo unspecified),-2.56
21,COc1ccccc1CC(=O)NC(C)c1nc2cccnc2n1C(C)C (stereo unspecified),-43.8
22,Cc1cnc(-c2nc(NC3CCCC3)ncc2-c2onc(C)c2C)cn1,-32.5
23,Cc1[nH]c2ccc(C(=O)N3C[C@@H](O)[C@H](N4CCOCC4)C3)cc2c1C,-21.3

row,Structure (SMILES),cytotoxicity at 10 µM [%]
1,CCCC(=O)N1CCC([C@@H]2C[C@H](C(F)(F)F)n3nc(C)cc3N2)CC1,-16.1
2,COc1ccccc1C1=NOC(CC2(C(=O)NC(C)C)CCOCC2)C1 (stereo unspecified),-20.4
3,CC(=O)N1CCc2nc(C3CCN(C(=O)c4ccccc4)C3)ncc2C1 (stereo unspecified),-4.76
4,COc1cccc(OCC(=O)N2CCOc3ccncc32)c1,7.68
5,CCOc1ccc(N(CCC#N)C(=O)c2ccc(OC)nc2)cc1,2.52
6,Cc1c(C(=O)N2CCOCC2)nnn1-c1ccc2ncccc2c1,-4.87
7,CC(C#N)CNC(=O)Nc1ccc(-c2cc[nH]n2)cc1 (stereo unspecified),-3.27
8,COC(=O)C(C)(C)NC(=O)c1scnc1Cl,-2.31
9,CCc1nnc(SC2CCN(c3ccccc3F)C2=O)n1C (stereo unspecified),1.77
10,Cc1cc(N(C)C)nc(N2CCCC2c2ccccn2)n1 (stereo unspecified),3.16
11,CC(CN1CCOC1=O)NC(=O)c1cccc(Cl)c1Cl (stereo unspecified),-3.26
12,CCC1(CC)CC(=O)N(CC(O)c2cccc(F)c2)C1=O (stereo unspecified),-3.43
13,CN(Cc1ccc(F)c(F)c1)Cc1cc2c(cc1Br)OCCO2,-140
14,Cn1cc(CCCN2CCCC(c3cc(C(F)(F)F)[nH]n3)C2)cn1 (stereo unspecified),-2.59
15,CCCS(=O)(=O)CC(=O)Nc1ccsc1,-5.61
16,c1cc(CCn2ccc(NC3CCSCC3)n2)ccn1,5.55
17,Cc1ccc(CNC(=O)NCC(=O)N2CCCC2)c(N2CCCC2)c1,5.84
18,Clc1ccc(OCCNC2(c3ccc(Br)cc3)CCOCC2)cc1,2.67
19,COc1ncccc1CNC(=O)c1cc(F)cc(Br)c1,-0.872
20,Cc1nnc(NCC(c2cccs2)N2CCCC2)c(C#N)c1C (stereo unspecified),-4.94
21,COc1c(CNCc2ccc(Cn3cccn3)cc2)c(C)nn1C,35.5
22,N#Cc1ccccc1N1CCN(CCC(=O)N2CCOCC2)CC1,10
23,COC(=O)C1CN(CC(=O)Nc2cc(F)ccc2F)c2ccccc21 (stereo unspecified),8.32

row,Structure (SMILES),cytotoxicity at 10 µM [%]
1,O=C(c1ccc(Cl)c(Cl)c1)N1CCCCC1C1OCCO1 (stereo unspecified),9.25
2,CN(C)c1ncccc1CNC(=O)N1CCN(C)c2ccccc2C1,4.72
3,COc1c(CNCc2ccc(N3CCOCC3)nc2)c(C)nn1C,9.5
4,CCc1nnc(SC2CCCN(c3cnn(C)c3)C2=O)n1C (stereo unspecified),2.68
5,CCn1c(C)nnc1CN(C)C1CCN(Cc2ccccn2)C1 (stereo unspecified),1.8
6,CN(CCN1CCOCC1)C(=O)CCCOCCc1ccccc1,-1.28
7,Cc1ccc(C)c(OC2CCN(C(=O)NCC(=O)N3CCCC3)CC2)c1,-5.75
8,CC(C)CNC(=O)CNC(=O)Nc1cccc(Cl)c1-n1cccn1,-2.45
9,O=c1[nH]nc(CNc2ncc(Cl)cn2)[nH]1,-5.98
10,COC1CCN(C(=O)c2ccccc2NCc2cccnc2)CC1,-7.22
11,CC(C)C(c1cccnc1)N(C)C(=O)Cc1ccc(O)cc1 (stereo unspecified),-1.03
12,CN(CC(=O)NC(C)(C)C)C(=O)C1CC(c2cccc(F)c2)=NO1 (stereo unspecified),19.5
13,CS(=O)(=O)CCSCc1cccc2cccnc12,-6.64
14,Cn1ncc2cnn(CC(O)COCc3ccccc3Cl)c2c1=O (stereo unspecified),3.8
15,Cc1noc(CNc2ccc(OC(F)F)cc2OC(F)F)n1,1.85
16,Cc1nc(CNC(=O)Nc2ccc3c(c2)CCCC(=O)N3)sc1C,5.06
17,CN1CCN(c2ccc(NC(=O)c3cccs3)c(C(F)(F)F)c2)CC1,3.94
18,CCOC(=O)C(C)Nc1ccc(CCN2CCOCC2)cc1 (stereo unspecified),-2.2
19,CCc1noc(CNc2ccc(F)cc2OCC2CC2)n1,-7.21
20,CC1CCN(CCNC(=O)C2CCN(S(N)(=O)=O)CC2)CC1,17.9
21,Cc1nc2n(n1)CC(Nc1cc(C(F)(F)F)nc3ncnn13)CC2 (stereo unspecified),-1.27
22,COCCC(=O)Nc1ccnc(Oc2ccccc2)c1,7.85
23,Cc1nc(CN2CCO[C@@H]3CN(C(=O)CC4CC4)CC[C@@H]3C2)cs1,3.79

row,Structure (SMILES),cytotoxicity at 10 µM [%]
1,O=C1CCC2(CCNCC2)CN1CCCOc1cccnc1,-13.2
2,O=S(=O)(NCC1COc2ccccc2C1)N1CCCC1 (stereo unspecified),-7.74
3,Cn1ccnc1CNc1nccc(-c2ncnn2C)n1,-6.47
4,O=C(CCn1cccn1)N1CC[C@@H](c2ccc3ccccc3c2)[C@H](O)C1,2.03
5,Cc1nnc(CCNC(=O)Nc2ccc(S(C)(=O)=O)cc2)[nH]1,7.91
6,O=C(CCN1CCCCO1)N1CCC(CO)(CCc2ccccc2)CC1,9.71
7,Cc1ccc([C@H]2CN(C(=O)C3CCC3)C[C@@H]2N)o1,7.95
8,COc1cc2[nH]c(=O)c(CN3CCCC(CO)C3)cc2c(OC)c1OC (stereo unspecified),-11.7
9,CN1CSC[C@H]1C(=O)N1CCC(CCc2ccccc2)CC1,3.23
10,CCCC1COCCN1Cc1ccc(NC(C)=O)cc1 (stereo unspecified),-145
11,Cc1ccccc1-n1cc(-c2ccnc(N3CCCC(CN)C3)n2)cn1 (stereo unspecified),1.34
12,Cc1n[nH]c(C)c1CN1CC[C@@H]2[C@@H](CCC(=O)N2CCc2c[nH]cn2)C1,-3
13,COC[C@]1(O)CCN(Cc2cnc(N(C)C)nc2)CC1(C)C,-5.03
14,CCn1nc(C(C)C)cc1C(=O)N1CC(OCc2ccccc2F)C1,-4.62
15,CSc1cccc(CNC(=O)C2CC(=O)N(CCN(C)C)C2)c1 (stereo unspecified),-4.15
16,CC(C)c1nc(C2CCCN(C(=O)CCCn3cccn3)C2)no1 (stereo unspecified),-1.36
17,Cc1nc(CN(C)C2CCN(Cc3cnc(C)s3)C2)no1 (stereo unspecified),-4.8
18,CC(NC(=O)CCc1cccs1)c1nnc2n1CCCCC2 (stereo unspecified),-7.59
19,CC(C)c1noc(CN2CCN(C(=O)c3ccncc3F)CC2)n1,-10.9
20,Cc1noc(C(C)N2CCN(CCN3CCCC3=O)CC2)n1 (stereo unspecified),-13.4
21,Cc1cccc(-c2noc(CN3CCOCC3C)n2)c1 (stereo unspecified),-11.9
22,O=C(c1ccc(N2CCCC2)nc1)N1CCCC(n2cncn2)C1 (stereo unspecified),-5.22
23,CC(C)(C)c1noc(CCCC(=O)NCC2CCS(=O)(=O)C2)n1 (stereo unspecified),-15.4

row,Structure (SMILES),cytotoxicity at 10 µM [%]
1,CC(Cn1cccn1)NCc1csc(-c2ncccn2)n1 (stereo unspecified),-14.7
2,Fc1ccccc1OCCN1CCCCC1Cn1cncn1 (stereo unspecified),-18.9
3,CCC(O)CN1CCN(C(=O)Cc2cc(C)ccc2OC)CC1 (stereo unspecified),-30.9
4,O=S(=O)(CCCN1CCCCC1Cn1cncn1)c1ccccc1 (stereo unspecified),-7.42
5,COc1c(CNCc2cccc(C(=O)N(C)C)c2)c(C)nn1C,-16.9
6,O=C(COC1CCCCC1)N1CCCC(n2ccnc2)C1 (stereo unspecified),-19.7
7,O=C(NCC1CCOC1)c1cc(-c2cccc(Cl)c2)on1 (stereo unspecified),-8.75
8,Cc1cnn(CC2CCCN2C(=O)c2ccc3nnc(C)n3c2)c1 (stereo unspecified),-8.11
9,CC(C)CN1CCn2c(COCc3cccnc3)nnc2C1,5.8
10,CO[C@H]1CCN(C(=O)Cc2ccsc2)[C@@H]2CN(CC3CC3)C[C@H]12,6.35
11,CCN1CCC12CCN(C(=O)c1ccsc1)C2 (stereo unspecified),-148
12,O=C1[C@H]2CN(S(=O)(=O)c3ccccc3)C[C@H]2CN1Cc1cccnc1,-0.0837
13,COc1cc(N2C[C@H](C(=O)NCC3CC3)[C@@H]3CCO[C@@H]3C2)ncn1,2.87
14,COc1ccccc1CN1CC[C@]2(C[C@H](OC)CO2)C1,-11.1
15,Cc1cccc(CN2C[C@@H]3COC[C@]3(CNC(=O)c3ccno3)C2)n1,3.84
16,O=C(NCc1cccs1)C1CNCC12CCOCC2 (stereo unspecified),-5.43
17,COCc1ncn2c1CN(C(=O)c1cccc3cccnc13)CC2,-19.7
18,Cc1ccc(CN2CCC3(CCC(=O)N3CC(=O)N(C)C)CC2)s1,-2.45
19,O=C(c1cccnc1)N1C[C@H]2CC[C@@H](C1)N(Cc1ccc(F)cc1Cl)C2,1.17
